Laboratory results published in ChEMBL document CHEMBL1155789, “Design, synthesis, and evaluation of 3C protease inhibitors as anti-enterovirus 71 agents” (Bioorg Med Chem, 2008).
Calls of active or inactive are those of the source. The calls are words filed in the database; no cut-off is given here.

System: not listed separately
Experiment: Inhibition of Human enterovirus 71 TW/2231/98 recombinant protease 3C expressed in Escherichia coli JM109 competent cells
Set-up: species or system Enterovirus A71
Conditions: not given
Procedure, shortened: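 His-tagged EV71 3C protease expressed in E. coli […] and purified on Ni–NTA. Fluorescence read at 538 nm with excitation at 355 nm. Initial velocities over the first 5 min were plotted against inhibitor concentration and fitted to a hyperbolic activity equation to give IC50.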

Row | Compound | IC50
1 | O=C[C@H](C[C@@H]1CCNC1=O)NC(=O)[C@H](Cc1ccccc1)NC(=O)/C=C/c1ccc2c(c1)OCO2 | < 0.5 µM
2 | CCOC(=O)/C=C/[C@H](C[C@@H]1CCNC1=O)NC(=O)[C@H](Cc1ccccc1)NC(=O)/C=C/c1ccccc1 | 10 µM
3 | O=C[C@H](C[C@@H]1CCNC1=O)NC(=O)[C@H](Cc1ccccc1)NC(=O)/C=C/c1ccc(Cl)cc1F | < 0.5 µM
4 | CCOC(=O)/C=C/[C@H](C[C@@H]1CCNC1=O)NC(=O)[C@H](Cc1ccccc1)NC(=O)OC(C)(C)C | > 20 µM
5 | CCOC(=O)/C=C/[C@H](C[C@@H]1CCNC1=O)NC(=O)[C@H](Cc1ccccc1)NC(=O)/C=C/c1ccc(N(C)C)cc1 | 8.2 µM
6 | Cc1cc(/C=C/C(=O)N[C@@H](Cc2ccccc2)C(=O)N[C@H](C=O)C[C@@H]2CCNC2=O)no1 | < 0.5 µM
7 | CCOC(=O)/C=C/[C@H](C[C@@H]1CCNC1=O)NC(=O)[C@H](Cc1ccccc1)NC(=O)/C=C/c1ccc2c(c1)OCO2 | 10.6 µM
8 | Cc1ccc(/C=C/C(=O)N[C@@H](Cc2ccccc2)C(=O)N[C@H](C=O)C[C@@H]2CCNC2=O)cc1 | < 0.5 µM
9 | O=C[C@H](C[C@@H]1CCNC1=O)NC(=O)[C@H](Cc1ccccc1)NC(=O)OCc1ccccc1 | < 0.5 µM
10 | O=C[C@H](C[C@@H]1CCNC1=O)NC(=O)[C@H](Cc1ccccc1)NC(=O)/C=C/c1ccccc1 | < 0.5 µM
11 | CN(C)c1ccc(/C=C/C(=O)N[C@@H](Cc2ccccc2)C(=O)N[C@H](C=O)C[C@@H]2CCNC2=O)cc1 | < 0.5 µM

System: not listed separately
Experiment: (§1) Inhibition of Human enterovirus 71 TW/2231/98 recombinant protease 3C expressed in Escherichia coli JM109 competent cells by time dependent assay
Set-up: species or system Enterovirus A71
Conditions: not given
Procedure, shortened: (§2)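 Time-dependent inactivation: 0.5 μM 3C protease incubated with 1–10 μM inhibitor in the fluorogenic peptide assay (10 mM MES pH 6.5, 25 °C). Activity loss versus incubation time was fitted to a single exponential to give kobs. Half-life (ln2/kobs) was replotted against reciprocal inhibitor concentration to give kinact and Ki.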

Row | Compound | Ki
12 | CCOC(=O)/C=C/[C@H](C[C@@H]1CCNC1=O)NC(=O)[C@H](Cc1ccccc1)NC(=O)/C=C/c1ccc(N(C)C)cc1 | 2.6 µM

System: Enterovirus A71
Experiment: as §1
Conditions: not given
Procedure, shortened: as §2

Row | Compound | Kinact
13 | CCOC(=O)/C=C/[C@H](C[C@@H]1CCNC1=O)NC(=O)[C@H](Cc1ccccc1)NC(=O)/C=C/c1ccc(N(C)C)cc1 | 0.077 min⁻¹

System: Enterovirus A71
Experiment: Antiviral activity against Human enterovirus 71 in human rhabdomyosarcoma cells assessed as virus-induced cell death after 72 hrs
Format: functional, organism-based
Conditions: Enterovirus A
Procedure, shortened: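 RD cells seeded at 1.1×10^5 cells/mL in DMEM with 10% FBS, grown 24-30 h at 37 °C to about 90% confluence. Virus (100 TCID50) mixed with test compound was adsorbed 1 h at 35 °C, then overlaid with DMEM, 2% FBS, 0.1% DMSO for 72 h at 35 °C. Formaldehyde fixation, crystal violet stain, A570. EC50 is 50% reduction of virus-induced cell death versus virus control. Triplicate, at least twice.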

Row | Compound | EC50
14 | O=C[C@H](C[C@@H]1CCNC1=O)NC(=O)[C@H](Cc1ccccc1)NC(=O)/C=C/c1ccc2c(c1)OCO2 | 0.16 µM
15 | CCOC(=O)/C=C/[C@H](C[C@@H]1CCNC1=O)NC(=O)[C@H](Cc1ccccc1)NC(=O)/C=C/c1ccccc1 | 1.3 µM
16 | O=C[C@H](C[C@@H]1CCNC1=O)NC(=O)[C@H](Cc1ccccc1)NC(=O)/C=C/c1ccc(Cl)cc1F | 0.007 µM
17 | CCOC(=O)/C=C/[C@H](C[C@@H]1CCNC1=O)NC(=O)[C@H](Cc1ccccc1)NC(=O)OC(C)(C)C | > 20 µM
18 | CCOC(=O)/C=C/[C@H](C[C@@H]1CCNC1=O)NC(=O)[C@H](Cc1ccccc1)NC(=O)/C=C/c1ccc(N(C)C)cc1 | 2.9 µM
19 | Cc1cc(/C=C/C(=O)N[C@@H](Cc2ccccc2)C(=O)N[C@H](C=O)C[C@@H]2CCNC2=O)no1 | 0.94 µM
20 | CCOC(=O)/C=C/[C@H](C[C@@H]1CCNC1=O)NC(=O)[C@H](Cc1ccccc1)NC(=O)/C=C/c1ccc2c(c1)OCO2 | 1.8 µM
21 | Cc1ccc(/C=C/C(=O)N[C@@H](Cc2ccccc2)C(=O)N[C@H](C=O)C[C@@H]2CCNC2=O)cc1 | 0.026 µM
22 | O=C[C@H](C[C@@H]1CCNC1=O)NC(=O)[C@H](Cc1ccccc1)NC(=O)OCc1ccccc1 | 0.031 µM
23 | O=C[C@H](C[C@@H]1CCNC1=O)NC(=O)[C@H](Cc1ccccc1)NC(=O)/C=C/c1ccccc1 | 0.096 µM
24 | CN(C)c1ccc(/C=C/C(=O)N[C@@H](Cc2ccccc2)C(=O)N[C@H](C=O)C[C@@H]2CCNC2=O)cc1 | 0.018 µM

System: RD
Experiment: Cytotoxicity against human RD cells
Format: cell-based
Conditions: not given

Row | Compound | CC50
25 | O=C[C@H](C[C@@H]1CCNC1=O)NC(=O)[C@H](Cc1ccccc1)NC(=O)/C=C/c1ccc2c(c1)OCO2 | > 25 µM
26 | CCOC(=O)/C=C/[C@H](C[C@@H]1CCNC1=O)NC(=O)[C@H](Cc1ccccc1)NC(=O)/C=C/c1ccccc1 | 8 µM
27 | O=C[C@H](C[C@@H]1CCNC1=O)NC(=O)[C@H](Cc1ccccc1)NC(=O)/C=C/c1ccc(Cl)cc1F | 5.1 µM
28 | CCOC(=O)/C=C/[C@H](C[C@@H]1CCNC1=O)NC(=O)[C@H](Cc1ccccc1)NC(=O)/C=C/c1ccc(N(C)C)cc1 | 21.4 µM
29 | Cc1cc(/C=C/C(=O)N[C@@H](Cc2ccccc2)C(=O)N[C@H](C=O)C[C@@H]2CCNC2=O)no1 | > 25 µM
30 | CCOC(=O)/C=C/[C@H](C[C@@H]1CCNC1=O)NC(=O)[C@H](Cc1ccccc1)NC(=O)/C=C/c1ccc2c(c1)OCO2 | > 25 µM
31 | Cc1ccc(/C=C/C(=O)N[C@@H](Cc2ccccc2)C(=O)N[C@H](C=O)C[C@@H]2CCNC2=O)cc1 | > 25 µM
32 | O=C[C@H](C[C@@H]1CCNC1=O)NC(=O)[C@H](Cc1ccccc1)NC(=O)OCc1ccccc1 | 23.6 µM
33 | O=C[C@H](C[C@@H]1CCNC1=O)NC(=O)[C@H](Cc1ccccc1)NC(=O)/C=C/c1ccccc1 | > 25 µM
34 | CN(C)c1ccc(/C=C/C(=O)N[C@@H](Cc2ccccc2)C(=O)N[C@H](C=O)C[C@@H]2CCNC2=O)cc1 | > 25 µM

System: not listed separately
Experiment: Selectivity index, ratio of CC50 for human RD cells to EC50 for Human enterovirus 71
Format: toxicity, cell-based
Conditions: RD cells, read-out: Ratio CC50/EC50

Row | Compound | selectivity ratio
35 | Cc1ccc(/C=C/C(=O)N[C@@H](Cc2ccccc2)C(=O)N[C@H](C=O)C[C@@H]2CCNC2=O)cc1 | > 1000
36 | CN(C)c1ccc(/C=C/C(=O)N[C@@H](Cc2ccccc2)C(=O)N[C@H](C=O)C[C@@H]2CCNC2=O)cc1 | > 1000

Same assay, conditions: rd

Row | Compound | Ratio CC50/EC50
37 | O=C[C@H](C[C@@H]1CCNC1=O)NC(=O)[C@H](Cc1ccccc1)NC(=O)/C=C/c1ccc(Cl)cc1F | 714

System: RD
Experiment: Inhibition of Human enterovirus 71 TW/2231/98 recombinant protease 3C in human RD cells at 0.01 to 1 uM after 48 hrs by Western blotting
Format: cell-based
Conditions: Enterovirus A71
Procedure, shortened: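 Confluent RD cells in DMEM with 10% fetal calf serum were infected with EV71 TW/2231/98 at MOI 0.01 with or without compound at 0.01–1 μM. After 48 h, total lysates were run on 12% SDS–PAGE and blotted with mouse monoclonal anti-3C and anti-β-actin antibodies. Detection used an HRP anti-mouse secondary (1:2000) and ECL.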

Row | Compound | Activity
38 | Cc1ccc(/C=C/C(=O)N[C@@H](Cc2ccccc2)C(=O)N[C@H](C=O)C[C@@H]2CCNC2=O)cc1 | Active

System: Echovirus E6
Experiment: Antiviral activity against Human echovirus 6
Format: functional, organism-based
Conditions: Enterovirus B

Row | Compound | EC50
39 | CCOC(=O)/C=C/[C@H](C[C@@H]1CCNC1=O)NC(=O)[C@@H](CC(=O)[C@@H](NC(=O)c1cc(C)on1)C(C)C)Cc1ccc(F)cc1 [RUPINTRIVIR] | 0.043 µM

System: Echovirus E9
Experiment: Antiviral activity against Human echovirus 9
Format: functional, organism-based
Conditions: Enterovirus B

Row | Compound | EC50
40 | CCOC(=O)/C=C/[C@H](C[C@@H]1CCNC1=O)NC(=O)[C@@H](CC(=O)[C@@H](NC(=O)c1cc(C)on1)C(C)C)Cc1ccc(F)cc1 [RUPINTRIVIR] | 0.015 µM
